Experimental data published in ChEMBL document CHEMBL3351505, “Ultrasound-assisted synthesis of novel 1,2,3-triazoles coupled diaryl sulfone moieties by the CuAAC reaction, and biological evaluation of them as antioxidant and antimicrobial agents” (Eur J Med Chem, 2014).
≈ marks a conversion by molar mass, not a printed value. Calls of active or inactive are those of the source. The calls are words filed in the database; no cut-off is given here.

How the values were obtained:
Pseudomonas aeruginosa = experiment: microbe, parasite or virus in culture; settings: ATCC 27953, 24 h, read-out: DIZ
Priestia megaterium [1] = experiment: Antibacterial activity against Bacillus megaterium ATCC 9885 after 24 hrs by two fold serial dilution method; type: functional; settings: ATCC 9885, 24 h
Micrococcus luteus [2] = experiment: Antibacterial activity against Sarcina lutea after 24 hrs by two fold serial dilution method; type: functional
Escherichia coli = experiment: Antibacterial activity against Escherichia coli ATCC 25922 after 24 hrs by two fold serial dilution method; type: functional; settings: ATCC 25922, 24 h
Saccharomyces cerevisiae [3] = experiment: Antifungal activity against Saccharomyces cerevisiae after 48 hrs by two fold serial dilution method; type: functional
How it was run: (§1)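 Two-fold serial broth dilution in a suitable broth, run only on compounds giving inhibition zones of at least 16 mm. Final concentrations were […]. Each 5 mL received 0.1 mL inoculum and was incubated 48 h at 28 °C. MIC was the lowest concentration without growth.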

Staphylococcus aureus = experiment: microbe, parasite or virus in culture; settings: ATCC 29213, 24 h, read-out: DIZ
Priestia megaterium [4] = experiment: Antibacterial activity against Bacillus megaterium ATCC 9885 at 50 mg/mL after 24 hrs by agar well diffusion method; type: functional; settings: ATCC 9885, 24 h, read-out: DIZ
Micrococcus luteus [5] = experiment: Antibacterial activity against Sarcina lutea at 50 mg/mL after 24 hrs by agar well diffusion method; type: functional; settings: read-out: DIZ
Candida albicans [6] = experiment: Antifungal activity against Candida albicans NRRL Y-477 after 48 hrs by two fold serial dilution method; type: functional
How it was run: as §1

Klebsiella pneumoniae [7] = experiment: microbe, parasite or virus in culture; settings: ATCC 13883, 24 h, read-out: DIZ
Aspergillus niger [8] = experiment: Antifungal activity against Aspergillus niger after 48 hrs by two fold serial dilution method; type: functional
How it was run: as §1

Klebsiella pneumoniae [9] = experiment: Antibacterial activity against Klebsiella pneumoniae ATCC 13883 after 24 hrs by two fold serial dilution method; type: functional; settings: ATCC 13883, 24 h
Saccharomyces cerevisiae [10] = experiment: Antifungal activity against Saccharomyces cerevisiae at 50 mg/mL after 48 hrs by agar well diffusion method; type: functional
Aspergillus niger [11] = experiment: Antifungal activity against Aspergillus niger at 50 mg/mL after 48 hrs by agar well diffusion method; type: functional
Bacillus subtilis [12] = experiment: microbe, parasite or virus in culture; settings: ATCC 6633, 24 h, read-out: DIZ
Candida albicans [13] = experiment: Antifungal activity against Candida albicans NRRL Y-477 at 50 mg/mL after 48 hrs by agar well diffusion method; type: functional
Bacillus subtilis [14] = experiment: Antibacterial activity against Bacillus subtilis ATCC 6633 after 24 hrs by two fold serial dilution method; type: functional; settings: ATCC 6633, 24 h

Question: How did the zone of inhibition at 50000 µg/mL (Pseudomonas aeruginosa) turn out when `O=C(O)c1cn(C2CC2)c2cc(N3CCNCC3)c(F)cc2c1=O` [CIPROFLOXACIN] was run?
Answer: Its zone of inhibition at 50000 µg/mL is 24 mm.

Question: And the MIC (Priestia megaterium [1])?
Answer: The MIC was 25 µg/mL (≈ 75.4 µM).

Question: What about the MIC (Micrococcus luteus [2]) of the same compound?
Answer: The MIC was 25 µg/mL (≈ 75.4 µM).

Question: What about the MIC (Escherichia coli) of the same compound?
Answer: Its MIC is 25 µg/mL (≈ 75.4 µM).

Question: What about the MIC (Saccharomyces cerevisiae [3]) of the same compound?
Answer: The MIC was “inactive”.

Question: What about the zone of inhibition at 50000 µg/mL (Staphylococcus aureus) of the same compound?
Answer: The zone of inhibition at 50000 µg/mL was 20 mm.

Question: What about the zone of inhibition at 50000 µg/mL (Priestia megaterium [4]) of the same compound?
Answer: The zone of inhibition at 50000 µg/mL was 24 mm.

Question: What about the zone of inhibition at 50000 µg/mL (Micrococcus luteus [5]) of the same compound?
Answer: Its zone of inhibition at 50000 µg/mL is 20 mm.

Question: And the MIC (Candida albicans [6])?
Answer: The MIC was “inactive”.

Question: And the zone of inhibition at 50000 µg/mL (Klebsiella pneumoniae [7])?
Answer: Its zone of inhibition at 50000 µg/mL is 25 mm.

Question: What about the MIC (Aspergillus niger [8]) of the same compound?
Answer: Its MIC is “inactive”.

Question: And the MIC (Klebsiella pneumoniae [9])?
Answer: Its MIC is 25 µg/mL (≈ 75.4 µM).

Question: What about the “diameter of the inhibition zone (DIZ)” value (Saccharomyces cerevisiae [10]) of the same compound?
Answer: Its value is “inactive”.

Question: What about the “diameter of the inhibition zone (DIZ)” value (Aspergillus niger [11]) of the same compound?
Answer: The value was “inactive”.

Question: And the zone of inhibition at 50000 µg/mL (Bacillus subtilis [12])?
Answer: Its zone of inhibition at 50000 µg/mL is 22 mm.

Question: And the “diameter of the inhibition zone (DIZ)” value (Candida albicans [13])?
Answer: The value was “inactive”.

Question: What about the MIC (Bacillus subtilis [14]) of the same compound?
Answer: The MIC was 25 µg/mL (≈ 75.4 µM).
